{"source": "ChEMBL document CHEMBL1141362", "about": "“Synthesis and solid-phase purification of anthranilic sulfonamides as CCK-2 ligands” (Bioorg Med Chem Lett, 2007)", "key": {"[1]": {"molecular_target": "T1, Gastrin/cholecystokinin type B receptor (Homo sapiens, UniProt P32239)", "T1 sequence (P32239 whole entry)": "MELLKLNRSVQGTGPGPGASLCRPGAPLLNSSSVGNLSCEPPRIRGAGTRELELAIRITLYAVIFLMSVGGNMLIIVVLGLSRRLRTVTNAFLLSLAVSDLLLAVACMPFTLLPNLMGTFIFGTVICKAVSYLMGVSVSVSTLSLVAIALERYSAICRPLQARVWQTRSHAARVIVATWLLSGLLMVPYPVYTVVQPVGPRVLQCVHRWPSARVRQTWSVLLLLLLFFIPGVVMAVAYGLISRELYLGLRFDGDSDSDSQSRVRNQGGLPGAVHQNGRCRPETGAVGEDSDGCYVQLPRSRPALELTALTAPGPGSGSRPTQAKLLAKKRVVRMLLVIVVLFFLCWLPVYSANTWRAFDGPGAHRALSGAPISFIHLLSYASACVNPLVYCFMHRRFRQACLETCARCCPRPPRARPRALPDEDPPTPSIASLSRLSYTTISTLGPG", "test": "Displacement of [125I]CCK-8S from CCK2 receptor", "method_in_brief": "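Apparent antagonist equilibrium dissociation constant, reported as its negative logarithm, derived by the Cheng–Prusoff method from the concentration displacing 50% of 125I-CCK-8S (pIC50). Values are ±0.3 log units unless stated otherwise.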"}, "[2]": {"test": "Metabolic stability in rat liver microsomes after 30 mins", "format": "ADME, Microsome", "conditions": "read-out: Stability", "method_in_brief": "(§1)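 Compound incubated with human or rat liver microsomes to assess stability toward CYP450 oxidation. The read-out is percent of parent compound remaining after 30 min.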"}, "[3]": {"test": "Metabolic stability in human liver microsomes after 30 mins", "format": "ADME, Microsome", "conditions": "read-out: Stability", "method_in_brief": "as §1"}, "[4]": {"molecular_target": "T2, Cholecystokinin receptor type A (Homo sapiens, UniProt P32238)", "T2 sequence (P32238 whole entry)": "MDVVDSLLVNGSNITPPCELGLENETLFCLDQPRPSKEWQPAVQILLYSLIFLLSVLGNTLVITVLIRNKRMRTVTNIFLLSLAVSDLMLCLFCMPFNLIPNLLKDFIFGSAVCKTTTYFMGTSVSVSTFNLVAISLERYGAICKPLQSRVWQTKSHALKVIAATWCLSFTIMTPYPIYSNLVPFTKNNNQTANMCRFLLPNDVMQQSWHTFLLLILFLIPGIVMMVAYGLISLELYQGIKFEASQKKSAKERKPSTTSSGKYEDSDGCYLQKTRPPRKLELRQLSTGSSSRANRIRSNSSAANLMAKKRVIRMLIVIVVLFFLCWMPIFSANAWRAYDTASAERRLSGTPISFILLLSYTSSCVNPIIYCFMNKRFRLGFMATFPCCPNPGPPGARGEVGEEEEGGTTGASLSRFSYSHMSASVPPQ", "test": "Binding affinity to CCK1 receptor"}}}
{"smiles": "COC(=O)c1sc(C(F)(F)F)c(-c2ccccc2)c1S(=O)(=O)Nc1cc(Br)ccc1C(=O)N1CCCCC1", "values": [{"measurement": "Ki", "setting": "[1]", "value": 7.94, "unit": "µM"}, {"measurement": "remaining at 0.5 h", "setting": "[2]", "value": 0, "unit": "%"}, {"measurement": "remaining at 0.5 h", "setting": "[3]", "value": 0, "unit": "%"}]}
{"smiles": "O=C(c1ccc(Br)cc1NS(=O)(=O)c1ccc(-c2cc(C(F)(F)F)on2)s1)N1CCCCC1", "values": [{"measurement": "Ki", "setting": "[1]", "value": 5.01, "unit": "µM"}, {"measurement": "remaining at 0.5 h", "setting": "[2]", "value": 87, "unit": "%"}, {"measurement": "remaining at 0.5 h", "setting": "[3]", "value": 89, "unit": "%"}]}
{"smiles": "Cc1c(S(=O)(=O)Nc2cc(Br)ccc2C(=O)N2CCCCC2)cnn1-c1ccccc1", "values": [{"measurement": "Ki", "setting": "[1]", "value": 7.94, "unit": "µM"}, {"measurement": "remaining at 0.5 h", "setting": "[2]", "value": 30, "unit": "%"}, {"measurement": "remaining at 0.5 h", "setting": "[3]", "value": 85, "unit": "%"}]}
{"smiles": "O=C(c1ccc(Br)cc1NS(=O)(=O)c1csc2ccccc12)N1CCCCC1", "values": [{"measurement": "Ki", "setting": "[1]", "value": 3.16, "unit": "µM"}, {"measurement": "remaining at 0.5 h", "setting": "[2]", "value": 19, "unit": "%"}, {"measurement": "remaining at 0.5 h", "setting": "[3]", "value": 23, "unit": "%"}]}
{"smiles": "COC(=O)c1sccc1S(=O)(=O)Nc1cc(Br)ccc1C(=O)N1CCCCC1", "values": [{"measurement": "Ki", "setting": "[1]", "value": 1.58, "unit": "µM"}, {"measurement": "remaining at 0.5 h", "setting": "[2]", "value": 37, "unit": "%"}, {"measurement": "remaining at 0.5 h", "setting": "[3]", "value": 3, "unit": "%"}]}
{"smiles": "O=C(c1ccc(Br)cc1NS(=O)(=O)c1ccc(C(F)(F)F)cc1Cl)N1CCCCC1", "values": [{"measurement": "Ki", "setting": "[1]", "value": 0.631, "unit": "µM"}, {"measurement": "remaining at 0.5 h", "setting": "[2]", "value": 49, "unit": "%"}, {"measurement": "remaining at 0.5 h", "setting": "[3]", "value": 44, "unit": "%"}]}
{"smiles": "O=C(c1ccc(Br)cc1NS(=O)(=O)c1c(Cl)nc2sccn12)N1CCCCC1", "values": [{"measurement": "Ki", "setting": "[1]", "value": 1.58, "unit": "µM"}, {"measurement": "remaining at 0.5 h", "setting": "[2]", "value": 100, "unit": "%"}, {"measurement": "remaining at 0.5 h", "setting": "[3]", "value": 7, "unit": "%"}]}
{"smiles": "COC(=O)c1cc(S(=O)(=O)Nc2cc(Br)ccc2C(=O)N2CCCCC2)oc1C", "values": [{"measurement": "Ki", "setting": "[1]", "value": 5.01, "unit": "µM"}, {"measurement": "remaining at 0.5 h", "setting": "[2]", "value": 100, "unit": "%"}, {"measurement": "remaining at 0.5 h", "setting": "[3]", "value": 10, "unit": "%"}]}
{"smiles": "O=C(c1ccc(Br)cc1NS(=O)(=O)c1ccc2c(c1)OCCCO2)N1CCCCC1", "values": [{"measurement": "Ki", "setting": "[1]", "value": 2.51, "unit": "µM"}, {"measurement": "remaining at 0.5 h", "setting": "[2]", "value": 9, "unit": "%"}, {"measurement": "remaining at 0.5 h", "setting": "[3]", "value": 41, "unit": "%"}]}
{"smiles": "O=C(c1ccc(Br)cc1NS(=O)(=O)c1cccc2nsnc12)N1CCCCC1", "values": [{"measurement": "remaining at 0.5 h", "setting": "[2]", "value": 29, "unit": "%"}, {"measurement": "remaining at 0.5 h", "setting": "[3]", "value": 0, "unit": "%"}]}
{"smiles": "Cc1nc(-c2ccc(S(=O)(=O)Nc3cc(Br)ccc3C(=O)N3CCCCC3)s2)cs1", "values": [{"measurement": "Ki", "setting": "[1]", "value": 3.98, "unit": "µM"}, {"measurement": "remaining at 0.5 h", "setting": "[2]", "value": 47, "unit": "%"}, {"measurement": "remaining at 0.5 h", "setting": "[3]", "value": 5, "unit": "%"}]}
{"smiles": "O=C(c1ccc(Br)cc1NS(=O)(=O)c1ccc2nsnc2c1)N1CCCCC1", "values": [{"measurement": "Ki", "setting": "[1]", "value": 5.01, "unit": "µM"}, {"measurement": "remaining at 0.5 h", "setting": "[2]", "value": 23, "unit": "%"}, {"measurement": "remaining at 0.5 h", "setting": "[3]", "value": 13, "unit": "%"}]}
{"smiles": "O=C(c1ccc(Br)cc1NS(=O)(=O)c1c(F)cccc1F)N1CCCCC1", "values": [{"measurement": "Ki", "setting": "[1]", "value": 0.501, "unit": "µM"}, {"measurement": "remaining at 0.5 h", "setting": "[2]", "value": 78, "unit": "%"}, {"measurement": "remaining at 0.5 h", "setting": "[3]", "value": 77, "unit": "%"}]}
{"smiles": "O=C(c1cc(Cl)ccc1NS(=O)(=O)c1cccc2nsnc12)N1CCCCC1", "values": [{"measurement": "Ki", "setting": "[4]", "value": "> 10", "unit": "µM"}]}
{"smiles": "O=C(NCc1ccc(S(=O)(=O)Nc2cc(Br)ccc2C(=O)N2CCCCC2)s1)c1ccccc1", "values": [{"measurement": "Ki", "setting": "[1]", "value": 6.31, "unit": "µM"}, {"measurement": "remaining at 0.5 h", "setting": "[2]", "value": 0, "unit": "%"}, {"measurement": "remaining at 0.5 h", "setting": "[3]", "value": 0, "unit": "%"}]}
{"smiles": "COC(=O)c1c(C)oc(C)c1S(=O)(=O)Nc1cc(Br)ccc1C(=O)N1CCCCC1", "values": [{"measurement": "Ki", "setting": "[1]", "value": 0.501, "unit": "µM"}, {"measurement": "remaining at 0.5 h", "setting": "[2]", "value": 11, "unit": "%"}, {"measurement": "remaining at 0.5 h", "setting": "[3]", "value": 0, "unit": "%"}]}
{"smiles": "Cc1nnc(-c2cccc(S(=O)(=O)Nc3cc(Br)ccc3C(=O)N3CCCCC3)c2)o1", "values": [{"measurement": "Ki", "setting": "[1]", "value": 7.94, "unit": "µM"}, {"measurement": "remaining at 0.5 h", "setting": "[2]", "value": 66, "unit": "%"}, {"measurement": "remaining at 0.5 h", "setting": "[3]", "value": 0, "unit": "%"}]}
{"smiles": "CSc1nccc(-c2ccc(S(=O)(=O)Nc3cc(Br)ccc3C(=O)N3CCCCC3)s2)n1", "values": [{"measurement": "Ki", "setting": "[1]", "value": 3.16, "unit": "µM"}, {"measurement": "remaining at 0.5 h", "setting": "[2]", "value": 39, "unit": "%"}, {"measurement": "remaining at 0.5 h", "setting": "[3]", "value": 63, "unit": "%"}]}
{"smiles": "COC(=O)c1csc(S(=O)(=O)Nc2cc(Br)ccc2C(=O)N2CCCCC2)c1OC", "values": [{"measurement": "Ki", "setting": "[1]", "value": 5.01, "unit": "µM"}, {"measurement": "remaining at 0.5 h", "setting": "[2]", "value": 0, "unit": "%"}, {"measurement": "remaining at 0.5 h", "setting": "[3]", "value": 0, "unit": "%"}]}
{"smiles": "O=C(c1ccc(Br)cc1NS(=O)(=O)c1sc(Cl)cc1Br)N1CCCCC1", "values": [{"measurement": "Ki", "setting": "[1]", "value": 0.794, "unit": "µM"}, {"measurement": "remaining at 0.5 h", "setting": "[2]", "value": 68, "unit": "%"}, {"measurement": "remaining at 0.5 h", "setting": "[3]", "value": 2, "unit": "%"}]}
{"smiles": "N#Cc1cccc(S(=O)(=O)Nc2cc(Br)ccc2C(=O)N2CCCCC2)c1", "values": [{"measurement": "Ki", "setting": "[1]", "value": 5.01, "unit": "µM"}, {"measurement": "remaining at 0.5 h", "setting": "[2]", "value": 100, "unit": "%"}, {"measurement": "remaining at 0.5 h", "setting": "[3]", "value": 7, "unit": "%"}]}
{"smiles": "Cc1ccc(S(=O)(=O)Nc2cc(Br)ccc2C(=O)N2CCCCC2)cc1[N+](=O)[O-]", "values": [{"measurement": "Ki", "setting": "[1]", "value": 2, "unit": "µM"}, {"measurement": "remaining at 0.5 h", "setting": "[2]", "value": 25, "unit": "%"}, {"measurement": "remaining at 0.5 h", "setting": "[3]", "value": 3, "unit": "%"}]}
